# From ChEMBL document CHEMBL1146375, “Synthetic studies on novel benzimidazolopeptides with antimicrobial, cytotoxic and anthelmintic potential” (2007)
# How the values were obtained:
# Escherichia coli [1] = experiment: Antibacterial activity against Escherichia coli NCIM 2065 after 18 hrs by disc diffusion method; format: functional
# Outline: (§1)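 Modified Kirby-Bauer disc diffusion. Plates inoculated with spore suspension (about 6 × 10⁴ spores mL^-1). Sterile 6 mm paper discs carried test samples at 10 mg mL^-1; ciprofloxacin disc as reference, DMF disc as negative control. Plates held 18 h at 37 °C. Inhibition zone diameters (mm) averaged over triplicate sets.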
# Escherichia coli [2] = experiment: Antibacterial activity against Escherichia coli NCIM 2065 after 18 hrs by tube dilution method; format: functional; settings: NCIM 2065, 18 h
# Eudrilus [3] = experiment: Anthelmintic activity against Eudrilus sp. assessed as mean paralyzing time; format: functional
# Outline: (§2)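 Earthworms exposed to test suspensions at 2 mg mL^-1 (0.2% w/v), made by triturating compound with Tween 80 (0.5%) and distilled water, then mechanically stirred 30 min. Mebendazole suspension prepared alike as reference. Paralysis and death times recorded; death confirmed by no movement in 50 °C water. Means from triplicate sets.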
# Aspergillus niger = experiment: Antifungal activity against Aspergillus niger MUCC 177 after 48 hrs by disc diffusion method; format: functional
# Outline: (§3)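 Agar well diffusion on plates inoculated with spore suspension in normal saline from cultures on Sabouraud's broth. Wells punched and loaded with test samples or griseofulvin at 10 mg mL^-1, with DMSO as negative control. Incubated 48 h at 37 °C.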
# Pseudomonas aeruginosa [4] = experiment: Antibacterial activity against Pseudomonas aeruginosa NCIM 2034 after 18 hrs by disc diffusion method; format: functional; outline: as §1
# Staphylococcus aureus [5] = experiment: Antibacterial activity against Staphylococcus aureus NCIM 2079 after 18 hrs by disc diffusion method; format: functional; outline: as §1
# Staphylococcus aureus [6] = experiment: Antibacterial activity against Staphylococcus aureus NCIM 2079 after 18 hrs by tube dilution method; format: functional; settings: NCIM 2079, 18 h
# Outline: (§4)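 Tube dilution MIC. Stock diluted in sterile broth to seven concentrations from 200 to 3.1 […]. Each tube inoculated with one loopful of test bacterium and incubated 18 h at 37 °C. MIC read from presence or absence of growth.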
# [7] = Anthelmintic activity against Megascoplex konkanensis ICARBC 211 assessed as mean death time; format: functional; outline: as §2
# Pontoscolex corethrurus [8] = experiment: Anthelmintic activity against Pontoscolex corethrurus ICARBC 408 assessed as mean paralyzing time; format: functional; outline: as §2
# Eudrilus [9] = experiment: Anthelmintic activity against Eudrilus sp. assessed as mean death time; format: functional
# Outline: (§5)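 Earthworms exposed to test suspensions at 2 mg mL−1, prepared by triturating compound with Tween 80 (0.5%) and distilled water, stirring 30 min, then diluting to 0.2% w/v. Mebendazole suspension was made the same way. Death was confirmed by moving worms into 50 °C warm water and looking for movement. Mean death time (min) taken from triplicate sets.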
# Bacillus subtilis [10] = experiment: Antibacterial activity against Bacillus subtilis NCIM 2063 after 18 hrs by disc diffusion method; format: functional; outline: as §1
# Microsporum audouinii [11] = experiment: Antifungal activity against Microsporum audouinii MUCC 545 after 48 hrs by disc diffusion method; format: functional; outline: as §3
# Trichophyton benhamiae [12] = experiment: Antifungal activity against Trichophyton mentagrophytes MUCC 665 after 48 hrs by disc diffusion method; format: functional, Arthroderma benhamiae; outline: as §3
# Candida albicans [13] = experiment: Antifungal activity against Candida albicans MUCC 29 after 48 hrs by tube dilution method; format: functional
# Outline: (§6)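 Tube dilution MIC as for bacteria (seven concentrations, 200–3.1 […]), with DMSO in place of DMF. Tubes inoculated with fungal culture and incubated 48 h at 37 °C. MIC read from presence or absence of growth.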
# [14] = Anthelmintic activity against Megascoplex konkanensis ICARBC 211 assessed as mean paralyzing time; format: functional; outline: as §2
# Microsporum audouinii [15] = experiment: Antifungal activity against Microsporum audouinii MUCC 545 after 48 hrs by tube dilution method; format: functional; outline: as §6
# Pseudomonas aeruginosa [16] = experiment: Antibacterial activity against Pseudomonas aeruginosa NCIM 2034 after 18 hrs by tube dilution method; format: functional; settings: NCIM 2034, 18 h; outline: as §4
# Trichophyton benhamiae [17] = experiment: Antifungal activity against Trichophyton mentagrophytes MUCC 665 after 48 hrs by tube dilution method; format: functional, Arthroderma benhamiae; outline: as §6
# Bacillus subtilis [18] = experiment: Antibacterial activity against Bacillus subtilis NCIM 2063 after 18 hrs by tube dilution method; format: functional; settings: NCIM 2063, 18 h; outline: as §4
# Pontoscolex corethrurus [19] = experiment: Anthelmintic activity against Pontoscolex corethrurus ICARBC 408 assessed as mean death time; format: functional; outline: as §5
# Candida albicans [20] = experiment: Antifungal activity against Candida albicans MUCC 29 after 48 hrs by disc diffusion method; format: functional; outline: as §3
Compound,inhibition zone (IZ) (Escherichia coli [1]),MIC (Escherichia coli [2]),Time (Eudrilus [3]),inhibition zone (IZ) (Aspergillus niger),inhibition zone (IZ) (Pseudomonas aeruginosa [4]),inhibition zone (IZ) (Staphylococcus aureus [5]),MIC (Staphylococcus aureus [6]),TIME [7],Time (Pontoscolex corethrurus [8]),Time (Eudrilus [9]),inhibition zone (IZ) (Bacillus subtilis [10]),inhibition zone (IZ) (Microsporum audouinii [11]),inhibition zone (IZ) (Trichophyton benhamiae [12]),MIC (Candida albicans [13]),TIME [14],MIC (Microsporum audouinii [15]),MIC (Pseudomonas aeruginosa [16]),MIC (Trichophyton benhamiae [17]),MIC (Bacillus subtilis [18]),Time (Pontoscolex corethrurus [19]),further results
COC(=O)CNC(=O)CNC(=O)c1cc(-c2nc3ccc([N+](=O)[O-])cc3[nH]2)ccc1O,16 mm,12.5 µg/mL,25.74 min,17 mm,22 mm,9 mm,12.5 µg/mL,0.608 h,31.38 min,36.77 min,9 mm,13 mm,15 mm,6 µg/mL,0.461 h,6 µg/mL,6 µg/mL,6 µg/mL,25 µg/mL,42.45 min,inhibition zone (IZ) (Candida albicans [20]): 18 mm
Cc1cc2nc(-c3c(I)cc(C(=O)N[C@@H](Cc4ccccc4)C(=O)N[C@H](C(=O)N4CCC[C@H]4C(=O)O)C(C)C)cc3I)[nH]c2cc1C,18 mm,25 µg/mL,27.1 min,15 mm,24 mm,13 mm,25 µg/mL,0.698 h,34.13 min,44.1 min,17 mm,11 mm,13 mm,6 µg/mL,0.44 h,12.5 µg/mL,12.5 µg/mL,6 µg/mL,6 µg/mL,50.13 min,inhibition zone (IZ) (Candida albicans [20]): 17 mm
COC(=O)CNC(=O)[C@H](Cc1ccc(O)cc1)NC(=O)[C@H](C)NC(=O)c1cc(I)c(-c2nc3cc(C)c(C)cc3[nH]2)c(I)c1,17 mm,12.5 µg/mL,27.42 min,15 mm,20 mm,12 mm,12.5 µg/mL,0.652 h,34.13 min,45.3 min,15 mm,9 mm,13 mm,6 µg/mL,0.472 h,12.5 µg/mL,6 µg/mL,12.5 µg/mL,6 µg/mL,48.24 min,inhibition zone (IZ) (Candida albicans [20]): 15 mm
COC(=O)[C@@H](NC(=O)c1cc(I)c(-c2nc3cc(C)c(C)cc3[nH]2)c(I)c1)[C@@H](C)O,16 mm,12.5 µg/mL,31.22 min,15 mm,23 mm,13 mm,12.5 µg/mL,0.987 h,40.6 min,69.45 min,20 mm,8 mm,10 mm,6 µg/mL,0.587 h,25 µg/mL,6 µg/mL,10 µg/mL,6 µg/mL,78.32 min,inhibition zone (IZ) (Candida albicans [20]): 19 mm
Cc1cc2nc(-c3ccc(C(=O)N[C@@H](CC(C)C)C(=O)NCC(=O)O)cc3)[nH]c2cc1C,17 mm,12.5 µg/mL,32.8 min,17 mm,23 mm,10 mm,12.5 µg/mL,0.671 h,36.61 min,40.24 min,13 mm,11 mm,14 mm,6 µg/mL,0.438 h,25 µg/mL,6 µg/mL,6 µg/mL,6 µg/mL,48.39 min,inhibition zone (IZ) (Candida albicans [20]): 19 mm
COC(=O)[C@H](CCCNC(=N)N[N+](=O)[O-])NC(=O)c1ccc(-c2nc3cc(C)c(C)cc3[nH]2)cc1,17 mm,12.5 µg/mL,18.67 min,15 mm,23 mm,9 mm,25 µg/mL,0.443 h,21.65 min,28.21 min,14 mm,8 mm,12 mm,12.5 µg/mL,0.309 h,12.5 µg/mL,6 µg/mL,12.5 µg/mL,12.5 µg/mL,35.22 min,inhibition zone (IZ) (Candida albicans [20]): 15 mm
